These results are taken from BindingDB's records for doi:10.1021/jm940845j (University of California, 1996).

Bounds are passed on as bounds.

The term IC50 denotes the concentration that gives 50% inhibition. High values mean lower potency, low ones higher potency.

The target of the assay is Tumor necrosis factor (Homo sapiens, UniProt P01375). The experiment in a line: TNF-alpha production in PBMC by ELISA method. The method in brief: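 Human PBMC were isolated from heparinized blood by ficoll-histopaque and plated at […] cells/mL in RPMI 1640 with 20% autologous plasma and glutamine. Compound at 2X concentration was added in equal volume, 60 min preincubation, then LPS 10 ug/mL final. Supernatant was taken at 18 h for sandwich ELISA (mouse capture, rabbit detection, poly-HRP). IC50 is the concentration inhibiting TNFa production by 50% of control.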
Chain of Tumor necrosis factor (P01375 whole entry): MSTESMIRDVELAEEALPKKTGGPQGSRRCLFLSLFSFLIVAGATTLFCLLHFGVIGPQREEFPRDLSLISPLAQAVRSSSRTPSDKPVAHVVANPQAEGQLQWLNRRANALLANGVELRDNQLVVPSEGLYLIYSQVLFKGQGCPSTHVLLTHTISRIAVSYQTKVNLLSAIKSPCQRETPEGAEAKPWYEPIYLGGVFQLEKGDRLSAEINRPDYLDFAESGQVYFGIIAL
In general terms: ELISA stands for enzyme-linked immunosorbent assay.
In turn, `COc1ccc([C@@H]2CNC(=O)C2)cc1OC1CCCC1` (racemic) [Adeo] had an IC50 of 12 µM.
`CC(=O)CCCCn1c(=O)c2c(ncn2C)n(C)c1=O` [1-(5-Oxohexyl)theobromine (pentoxifylline)]: it took 85 µM to reach half-maximal inhibition (IC50).
Consider `CCOC(=O)CCn1c(=O)c2c(ncn2C)n(C)c1=O` [3-(3,7-Dimethyl-2,6-dioxo-2,3,6,7-tetrahydro-purin-1-yl)-propionic acid ethyl ester], for which the IC50 was determined as 10 µM.
As for `CCOC(=O)CCCn1c(=O)c2nccnc2n(Cc2ccccc2)c1=O` [4-(1-Benzyl-2,4-dioxo-1,4-dihydro-2H-pteridin-3-yl)-butyric acid ethyl ester], the figure is 175 µM; as for `CCCCn1c(=O)n(CCCC(=O)OCC)c(=O)c2nccnc21` [4-(1-Butyl-2,4-dioxo-1,4-dihydro-2H-pteridin-3-yl)-butyric acid ethyl ester], 15 µM; as for `CCOC(=O)CCCn1c(=O)c2nccnc2n(CC(C)C)c1=O` [4-(1-Isobutyl-2,4-dioxo-1,4-dihydro-2H-pteridin-3-yl)-butyric acid ethyl ester], 20 µM.
As for `CCOC(=O)CCCn1c(=O)c2nccnc2n(C)c1=O` [4-(1-Methyl-2,4-dioxo-1,4-dihydro-2H-pteridin-3-yl)-butyric acid ethyl ester], the figure is 12 µM.
In the case of `Cn1c(=O)n(CCCC(=O)O)c(=O)c2nccnc21` [4-(1-Methyl-2,4-dioxo-1,4-dihydro-2H-pteridin-3-yl)-butyric acid] it was > 200 µM; in that of `CCOC(=O)CCCn1c(=O)c2ccccc2n(C)c1=O` [4-(1-Methyl-2,4-dioxo-1,4-dihydro-2H-quinazolin-3-yl)-butyric acid ethyl ester], 55 µM; in that of `Cn1c(=O)n(CCCC(=O)O)c(=O)c2ccccc21` [4-(1-Methyl-2,4-dioxo-1,4-dihydro-2H-quinazolin-3-yl)-butyric acid], > 200 µM.
On to `CCOC(=O)CCCn1c(=O)c2nc(-c3ccccc3)cnc2n(C)c1=O` [4-(1-Methyl-2,4-dioxo-6-phenyl-1,4-dihydro-2H-pteridin-3-yl)-butyric acid ethyl ester], for which the IC50 is > 200 µM.
As for `CCCCCn1c(=O)n(CCCC(=O)OCC)c(=O)c2nccnc21` [4-(2,4-Dioxo-1-pentyl-1,4-dihydro-2H-pteridin-3-yl)-butyric acid ethyl ester], the figure is 16 µM.
`CCCn1c(=O)n(CCCC(=O)OCC)c(=O)c2nccnc21` [4-(2,4-Dioxo-1-propyl-1,4-dihydro-2H-pteridin-3-yl)-butyric acid ethyl ester] registered an IC50 of 5 µM. This IC50 is about 3.2-fold lower than that of the molecule before.
As for `CCCn1c(=O)n(CCCC(=O)O)c(=O)c2nccnc21` [4-(2,4-Dioxo-1-propyl-1,4-dihydro-2H-pteridin-3-yl)-butyric acid], the figure is > 200 µM; as for `CCOC(=O)CCCn1c(=O)c2c(ncn2C)n(C)c1=O` [4-(3,7-Dimethyl-2,6-dioxo-2,3,6,7-tetrahydro-purin-1-yl)-butyric acid ethyl ester], 6 µM.
`Cn1cnc2c1c(=O)n(CCCC(=O)O)c(=O)n2C` [4-(3,7-Dimethyl-2,6-dioxo-2,3,6,7-tetrahydro-purin-1-yl)-butyric acid]: the IC50 was > 200 µM.
Consider `COC(=O)c1ccc(Cn2c(=O)c3c(ncn3C)n(C)c2=O)cc1` [4-(3,7-Dimethyl-2,6-dioxo-2,3,6,7-tetrahydro-purin-1-ylmethyl)-benzoic acid methyl ester], for which the IC50 is > 200 µM.
In the case of `CCCCOc1cc(C[C@@H]2CNC(=O)N2)ccc1OC` [4-(3-Butoxy-4-methoxy-benzyl)-imidazolidin-2-one] it was 50 µM; in that of `CCOC(=O)CCCn1c(=O)c2nsnc2n(C)c1=O` [4-(4-Methyl-5,7-dioxo-4,5-dihydro-7H-[1,2,5]thiadiazolo[3,4-d]pyrimidin-6-yl)-butyric acid ethyl ester], 25 µM; in that of `Cn1c(=O)n(CCCC(=O)O)c(=O)c2nsnc21` [4-(4-Methyl-5,7-dioxo-4,5-dihydro-7H-[1,2,5]thiadiazolo[3,4-d]pyrimidin-6-yl)-butyric acid], > 200 µM.
In the case of `CCCn1c(=O)n(CCCC(=O)OCC)c(=O)c2nsnc21` [4-(5,7-Dioxo-4-propyl-4,5-dihydro-7H-[1,2,5]thiadiazolo[3,4-d]pyrimidin-6-yl)-butyric acid ethyl ester] it was 18 µM; in that of `CCOC(=O)CCCn1c(=O)c2nc(CC)c(CC)nc2n(C)c1=O` [4-(6,7-Diethyl-1-methyl-2,4-dioxo-1,4-dihydro-2H-pteridin-3-yl)-butyric acid ethyl ester], 130 µM.
In the case of `CCCn1c(=O)n(CCCC(=O)OCC)c(=O)c2c1ncn2C` [4-(7-Methyl-2,6-dioxo-3-propyl-2,3,6,7-tetrahydro-purin-1-yl)-butyric acid ethyl ester] it was 5 µM; in that of `CCOC(=O)CCCn1c(=O)c2c(nc(Br)n2C)n(C)c1=O` [4-(8-Bromo-3,7-dimethyl-2,6-dioxo-2,3,6,7-tetrahydro-purin-1-yl)-butyric acid ethyl ester], 60 µM; in that of `COC(=O)c1ccc(Cn2c(=O)c3c(nc(Br)n3C)n(C)c2=O)cc1` [4-(8-Bromo-3,7-dimethyl-2,6-dioxo-2,3,6,7-tetrahydro-purin-1-ylmethyl)-benzoic acid methyl ester], > 200 µM.
On to `CCOC(=O)CCCn1c(=O)c2c([nH]c(=S)n2C)n(C)c1=O` [4-(8-Mercapto-3,7-dimethyl-2,6-dioxo-2,3,6,7-tetrahydro-purin-1-yl)-butyric acid ethyl ester], for which 100 µM corresponded to half-maximal inhibition (IC50).
In the case of `CCOC(=O)c1ccc(Cn2c(=O)c3c([nH]c(=S)n3C)n(C)c2=O)cc1` [4-(8-Mercapto-3,7-dimethyl-2,6-dioxo-2,3,6,7-tetrahydro-purin-1-ylmethyl)-benzoic acid ethyl ester] it was > 200 µM.
The molecule `CCOC(=O)CCCn1c(=O)c2nccnc2n(C2CCOC2)c1=O` (stereo not drawn) [4-[2,4-Dioxo-1-(tetrahydro-furan-3-yl)-1,4-dihydro-2H-pteridin-3-yl]-butyric acid ethyl ester] had an IC50 of 19 µM. This lies in the double-digit micromolar range.
The molecule `CCOC(=O)CCCCn1c(=O)c2c(ncn2C)n(C)c1=O` [5-(3,7-Dimethyl-2,6-dioxo-2,3,6,7-tetrahydro-purin-1-yl)-pentanoic acid ethyl ester] returned an IC50 of 11 µM.
In the case of `CCCCCCCn1c(=O)c2nsnc2n(C)c1=O` [6-Heptyl-4-methyl-4H-[1,2,5]thiadiazolo[3,4-d]pyrimidine-5,7-dione] it was 75 µM; in that of `Cn1c(=O)[nH]c(=O)c2[nH]c(=S)[nH]c21` [8-Mercapto-3-methyl-3,7-dihydro-purine-2,6-dione], > 200 µM; in that of `CCOC(=O)Cn1c(=O)c2c(ncn2C)n(C)c1=O` [(3,7-Dimethyl-2,6-dioxo-2,3,6,7-tetrahydro-purin-1-yl)-acetic acid ethyl ester], 200 µM.
As for `COC(=O)/C=C\Cn1c(=O)c2nccnc2n(C)c1=O` [(Z)-4-(1-Methyl-2,4-dioxo-1,4-dihydro-2H-pteridin-3-yl)-but-2-enoic acid methyl ester], the figure is 25 µM.
